Measured values from ChEMBL document CHEMBL3822391, “Synthesis and Biological Evaluation of Vitamin D3 Metabolite 20S,23S-Dihydroxyvitamin D3 and Its 23R Epimer” (J Med Chem, 2016).
The source made the active and inactive calls. No cut-off for these calls is given here.

Legend:
[1] = Antiinflammatory activity in DBA/1 mouse splenocytes assessed as upregulation of LAIR1 level by measuring mean fluorescence intensity at 100 nM by flow cytometry (reference value: 766 +/- 22 au); type: functional, cell-based; details: Splenocyte
Procedure, shortened: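 Splenocytes from DBA/1 mice were cultured in EMEM with 9% charcoal-stripped FBS and treated overnight at 10^-7 M, with an ethanol vehicle control. Cells were stained with fluorochrome anti-CD4 and anti-LAIR1. LAIR1 mean fluorescence was read by multiparameter flow cytometry, gated on CD4 cells.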

Vitamin D3 receptor [2] = molecular target: T1, Vitamin D3 receptor (Homo sapiens, UniProt P11473); assay: Activation of VDR in human HaCaT cells expressing lentiviral VDRE-luciferase vector assessed as VDRE-mediated transcriptional activity measured after 24 hrs by luciferase transcriptional reporter assay; type: cell-based
T1 sequence (P11473 whole entry): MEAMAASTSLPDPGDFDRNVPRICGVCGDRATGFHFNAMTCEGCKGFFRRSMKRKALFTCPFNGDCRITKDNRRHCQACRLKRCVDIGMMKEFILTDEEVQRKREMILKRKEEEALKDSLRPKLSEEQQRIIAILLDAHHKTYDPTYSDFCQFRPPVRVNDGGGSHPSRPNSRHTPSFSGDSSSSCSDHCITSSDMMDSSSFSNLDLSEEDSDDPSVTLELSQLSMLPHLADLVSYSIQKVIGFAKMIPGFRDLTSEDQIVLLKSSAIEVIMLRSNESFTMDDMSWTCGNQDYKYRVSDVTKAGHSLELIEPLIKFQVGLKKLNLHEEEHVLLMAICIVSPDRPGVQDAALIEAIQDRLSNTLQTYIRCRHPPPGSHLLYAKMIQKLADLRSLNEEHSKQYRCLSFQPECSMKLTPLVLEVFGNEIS

[3] = Growth inhibition of human SK-MEL-188 cells measured after 48 hrs by MTS/PMS assay; type: functional; details: SK-MEL-188, 48 h
Vitamin D3 receptor [4] = molecular target: T1, Vitamin D3 receptor; assay: Activation of VDR in human Jurkat cells expressing lentiviral VDRE-luciferase vector assessed as VDRE-mediated transcriptional activity measured after 24 hrs by luciferase transcriptional reporter assay; type: cell-based
Vitamin D3 receptor [5] = molecular target: T1, Vitamin D3 receptor; assay: Activation of VDR in human Caco2 cells expressing lentiviral VDRE-luciferase vector assessed as VDRE-mediated transcriptional activity measured after 24 hrs by luciferase transcriptional reporter assay; type: cell-based, Caco-2
[6] = molecular target: T2, 25-hydroxyvitamin D-1 alpha hydroxylase, mitochondrial (Mus musculus, UniProt O35084); assay: Activity of mouse CYP27B1 assessed as compound hydroxylation measured per mol of phospholipid after 3 mins by HPLC; type: ADME; details: 0.05 h
T2 sequence (O35084 whole entry): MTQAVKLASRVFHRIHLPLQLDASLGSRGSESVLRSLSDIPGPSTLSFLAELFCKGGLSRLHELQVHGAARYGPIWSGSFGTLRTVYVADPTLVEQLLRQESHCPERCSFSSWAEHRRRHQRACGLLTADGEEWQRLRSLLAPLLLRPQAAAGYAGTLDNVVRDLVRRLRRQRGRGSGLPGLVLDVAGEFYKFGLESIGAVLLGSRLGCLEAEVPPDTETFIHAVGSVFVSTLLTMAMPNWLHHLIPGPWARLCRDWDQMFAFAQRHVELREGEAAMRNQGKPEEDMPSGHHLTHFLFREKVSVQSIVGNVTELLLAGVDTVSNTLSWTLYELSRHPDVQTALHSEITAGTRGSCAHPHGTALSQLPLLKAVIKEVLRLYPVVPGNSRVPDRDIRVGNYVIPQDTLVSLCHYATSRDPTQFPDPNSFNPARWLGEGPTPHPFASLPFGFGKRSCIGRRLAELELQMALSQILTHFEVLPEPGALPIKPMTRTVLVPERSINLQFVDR
Procedure, shortened: (§1)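 Substrate was incorporated into phospholipid vesicles at 0.0025–0.07 mol/mol PL and incubated 3 min with 0.1 µM mouse CYP27B1. Product was quantified by HPLC. Km and kcat came from a Michaelis–Menten fit, given as mean ± standard error of the curve fit.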

[7] = molecular target: T2, 25-hydroxyvitamin D-1 alpha hydroxylase, mitochondrial; assay: Ratio of Kcat to Km for mouse CYP27B1 measured per mol of phospholipid after 3 mins by HPLC; type: ADME; details: 0.05 h; procedure, shortened: as §1
[8] = molecular target: T3, Vitamin D3 receptor (Homo sapiens) (UniProt P11473); assay: Activation of VDR in human HaCaT cells expressing lentiviral VDRE-luciferase vector assessed as VDRE-mediated transcriptional activity up to 1000 nM measured after 24 hrs by luciferase transcriptional reporter assay; type: cell-based
T3 sequence (whole entry): T1 sequence (P11473 whole entry)
Procedure, shortened: (§2)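 Cells carry a lentiviral VDRE-luciferase reporter and were selected for 1 week with an extra 1.0 µg/mL puromycin. Growth media: Caco-2 in DMEM with 10% FBS; HaCaT in the same with 5% FBS; Jurkat in RPMI 1640 with 10% FBS. Cells were plated in FBS-free medium for 24 h, then given serial concentrations (final DMSO 0.1%) for 24 h. ONE-Glo luminescence was read after 5 min at room temperature. Triplicates.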

[9] = molecular target: T3, Vitamin D3 receptor (Homo sapiens); assay: Activation of VDR in human Caco2 cells expressing lentiviral VDRE-luciferase vector assessed as VDRE-mediated transcriptional activity up to 1000 nM measured after 24 hrs by luciferase transcriptional reporter assay; type: cell-based; details: Caco-2; procedure, shortened: as §2
[10] = molecular target: T3, Vitamin D3 receptor (Homo sapiens); assay: Activation of VDR in human Jurkat cells expressing lentiviral VDRE-luciferase vector assessed as VDRE-mediated transcriptional activity up to 1000 nM measured after 24 hrs by luciferase transcriptional reporter assay; type: cell-based; procedure, shortened: as §2

Row | Compound | Flu intensity [1] | EC50 (Vitamin D3 receptor [2]) | IC50 [3] | EC50 (Vitamin D3 receptor [4]) | EC50 (Vitamin D3 receptor [5]) | Km [6] | Kcat/Km [7] | Activity [8] | Activity [9] | Activity [10]
1 | C=C1/C(=C\C=C2/CCC[C@@]3(C)[C@H]2CC[C@@H]3[C@@](C)(O)C[C@H](O)CC(C)C)C[C@@H](O)C[C@@H]1O | 1480 a.u. | 117 nM | 0.01 nM | 30.6 nM | 172 nM | – | – | – | – | –
2 | C=C1/C(=C\C=C2/CCC[C@@]3(C)[C@H]2CC[C@@H]3[C@@](C)(O)C[C@@H](O)CC(C)C)C[C@@H](O)C[C@@H]1O | 1480 a.u. | 175 nM | 0.01 nM | 203 nM | 241 nM | – | – | – | – | –
3 | C=C1/C(=C\C=C2/CCC[C@]3(C)[C@@H]([C@H](C)OCCC(C)(C)O)CC[C@@H]23)C[C@@H](O)C[C@@H]1O [MAXACALCITOL] | 1480 a.u. | 160 nM | – | 0.855 nM | 144 nM | – | – | – | – | –
4 | C=C1/C(=C\C=C2/CCC[C@]3(C)[C@@H]([C@H](C)CCCC(C)(C)O)CC[C@@H]23)C[C@@H](O)C[C@@H]1O | 1360 a.u. | – | – | – | – | – | – | – | – | –
5 | C=C1CC[C@H](O)C/C1=C/C=C1\CCC[C@@]2(C)[C@H]1CC[C@@H]2[C@@](C)(O)C[C@H](O)CC(C)C | 1480 a.u. | 484 nM | 0.01 nM | 653 nM | 562 nM | 2.3 ×10⁻³ mol/mol | 5087 | – | – | –
6 | C=C1CC[C@H](O)C/C1=C/C=C1\CCC[C@@]2(C)[C@H]1CC[C@@H]2[C@@](C)(O)C[C@@H](O)CC(C)C | 1480 a.u. | – | 0.01 nM | – | – | 5.2 ×10⁻³ mol/mol | 4731 | inactive | inactive | inactive
